Calls of active or inactive are those of the source.

This passage reports Activity and ED50 results from ChEMBL document CHEMBL3272100, “3-Aminotetrahydrocarbazoles as a new series of central nervous system agents” (1977).

The test system of test [1] is Mus musculus. Nature of the test: Antidepressant activity in Swiss-Webster mouse assessed as prevention of reserpine-induced ptosis at 50 mg/kg, ip. In kind it is functional, organism-based. Further details: dose 50 mg/kg.
Test [2] deals with Mus musculus. The experiment in a line: Antidepressant activity in Swiss-Webster mouse assessed as prevention of reserpine-induced ptosis at 10 mg/kg, ip. In kind it is functional, organism-based. Further details: dose 10 mg/kg.
Test [3] relates to Mus musculus. Nature of the test: Antidepressant activity in Swiss-Webster mouse assessed as prevention of reserpine-induced ptosis at 30 mg/kg, ip. The format is functional, organism-based. Set-up: dose 30 mg/kg.
In test [4] the test system is Rattus norvegicus. The experiment in a line: Antipsychotic activity in Sprague-Dawley rat assessed as prevention of d-amphetamine-induced stereotyped behavior at 32 mg/kg, po measured for 1 min after 90, 100, and 110 mins injection of amphetamine. In kind it is functional, organism-based. Set-up: dose 32 mg/kg. Put shortly:
(§1)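 Male Sprague-Dawley rats, 100-130 g, given compound orally at graded doses (free base), starting at 32 mg/kg, 4 h before d-amphetamine sulfate sc at 3.7 mg/kg (free base). One-minute observations at 90, 100 and 110 min. ED50 with confidence limits calculated.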

The test system of test [5] is Mus musculus. Nature of the test: Antidepressant activity in Swiss-Webster mouse assessed as prevention of reserpine-induced ptosis at 10 to 50 mg/kg, ip. The format is functional, organism-based.
In test [6] the test system is Rattus norvegicus. The experiment in a line: Antipsychotic activity in po dosed Sprague-Dawley rat assessed as prevention of d-amphetamine-induced stereotyped behavior measured for 1 min after 90, 100, and 110 mins injection of amphetamine. The format is functional. Put shortly:
as §1

Test [7] relates to Mus musculus. Nature of the test: Antidepressant activity in Swiss-Webster mouse assessed as prevention of reserpine-induced ptosis at 30 to 50 mg/kg, ip. In kind it is functional, organism-based.
Test [8] has as its system Mus musculus. The experiment in a line: Antidepressant activity in Swiss-Webster mouse assessed as prevention of reserpine-induced ptosis at 1 to 50 mg/kg, ip. In kind it is functional, organism-based. Put shortly: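 Male Swiss-Webster mice (18-24 g) given test compounds intraperitoneally at 50, 30, 10, 1 and 0.5 mg/kg (free base), then scored for reserpine-induced ptosis. Active means a statistically significant decrease in ptosis (p < 0.05, two-tailed).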

In the case of `CN(C)C1CCc2[nH]c3ccc(OCc4ccccc4)cc3c2C1` (stereo not drawn), the outcome with Mus musculus [1] was inactive.

As to `CN(Cc1ccccc1)C1CCc2[nH]c3c(F)cc(F)cc3c2C1` (stereo not drawn), in the test on Mus musculus [1], the outcome was inactive.

For the compound `Cc1cccc2c1c1c(n2C)CCC(N(C)C)C1` (stereo not drawn), the result in the test with Mus musculus [1] was Active.

For `CN(C)C1CCc2[nH]c3cc(F)ccc3c2C1` (stereo not drawn), the outcome in the test on Mus musculus [1] was inactive.

On to `Cc1ccc2c3c([nH]c2c1)CCC(N(C)C)C3` (stereo not drawn), for which the outcome with Mus musculus [2] was Active.

For the compound `CCNC1CCc2[nH]c3ccccc3c2C1` (stereo not drawn), the result in the test on Mus musculus [2] was inactive.

On to `Cc1ccc(Cl)c2[nH]c3c(c12)CC(N(C)C)CC3` (stereo not drawn), for which the result in the test on Mus musculus [1] was Active.

On to `CCOC(=O)Cn1c2c(c3ccccc31)CC(N(C)C)CC2` (stereo not drawn), for which the result in the test with Mus musculus [2] was Active.

With `CN(C)C1CCc2[nH]c3c(Br)cccc3c2C1` (stereo not drawn), the result with Mus musculus [1] was inactive.

For the compound `CN(C)C1CCc2[nH]c3cccc(C(F)(F)F)c3c2C1` (stereo not drawn), the result in the test with Mus musculus [3] was Active.

Regarding `COc1cccc2c3c([nH]c12)CCC(N(C)C)C3` (stereo not drawn), the outcome in the test with Mus musculus [1] was inactive.

For `CN(C)CCCN1c2ccccc2CCc2ccccc21`, the outcome with Rattus norvegicus [4] was inactive. Besides, the result in the test with Mus musculus [5] was Active.

As for `Cc1cc(Cl)cc2[nH]c3c(c12)CC(N(C)C)CC3` (stereo not drawn), the outcome in the test with Mus musculus [3] was Active.

With `CN(C)C1CCc2[nH]c3c(C(F)(F)F)cccc3c2C1` (stereo not drawn), the result in the test on Mus musculus [1] was inactive.

For the compound `CSc1cccc2c3c([nH]c12)CCC(N(C)C)C3` (stereo not drawn), in the test with Mus musculus [1], the outcome was inactive.

Regarding `CCc1cccc2[nH]c3c(c12)CC(N(C)C)CC3` (stereo not drawn), the outcome in the test with Mus musculus [1] was Active.

As to `NC1CCc2[nH]c3ccccc3c2C1` (stereo not drawn), in the test with Mus musculus [3], the outcome was Active.

Consider `CCOC(=O)CCn1c2c(c3ccccc31)CC(N(C)C)CC2` (stereo not drawn), for which, in the test on Mus musculus [1], the result was inactive.

As for `c1ccc2c3c([nH]c2c1)CCC(N1CCOCC1)C3` (stereo not drawn), the outcome with Mus musculus [1] was inactive.

In the case of `Cc1cc(C)c2c3c([nH]c2c1)CCC(N(C)C)C3` (stereo not drawn), in the test with Mus musculus [1], the result was Active.

Turning to `CN(C)C1CCc2c(c3ccccc3n2C)C1` (stereo not drawn), the outcome with Mus musculus [2] was inactive.

For `CN(C)C1CCc2[nH]c3ccc(Oc4ccccc4)cc3c2C1` (stereo not drawn), the result in the test with Mus musculus [1] was inactive.

Take `Cc1ccc(C)c2c3c([nH]c12)CCC(N(C)C)C3` (stereo not drawn): the result with Mus musculus [3] was Active.

Regarding `CN(C)C1CCc2[nH]c3cccc(F)c3c2C1` (stereo not drawn), the result in the test on Mus musculus [2] was Active.

In the case of `CCc1cccc2c3c([nH]c12)CCC(N(C)C)C3` (stereo not drawn), in the test on Mus musculus [2], the outcome was Active.

On to `CCCCNC1CCc2[nH]c3ccccc3c2C1` (stereo not drawn), for which, in the test with Mus musculus [2], the result was inactive.

Take `CNC1CCc2[nH]c3c(F)cc(F)cc3c2C1` (stereo not drawn): in the test on Mus musculus [1], the result was inactive.

As to `CCCNC1CCc2[nH]c3ccccc3c2C1` (stereo not drawn), the result with Mus musculus [2] was inactive.

On to `Cc1ccc2[nH]c3c(c2c1)CC(N(C)C)CC3` (stereo not drawn), for which the outcome in the test with Mus musculus [1] was inactive.

With `Cc1cc(C)c2[nH]c3c(c2c1)CC(N(C)C)CC3` (stereo not drawn), the outcome with Mus musculus [1] was inactive.

With `CCOC(=O)c1cccc2[nH]c3c(c12)CC(N(C)C)CC3` (stereo not drawn), the outcome in the test on Mus musculus [3] was Active.

Regarding `C=CCn1c2c(c3ccccc31)CC(N(C)C)CC2` (stereo not drawn), in the test with Mus musculus [1], the outcome was inactive.

For `Cc1cccc2[nH]c3c(c12)CC(N(C)C)CC3` (stereo not drawn), the outcome in the test on Rattus norvegicus [4] was inactive. The outcome in the test with Mus musculus [5] and in the test on Mus musculus [2] was Active.

Regarding `c1ccc2c3c([nH]c2c1)CCC(N1CCCC1)C3` (stereo not drawn), the result in the test with Mus musculus [1] was inactive.

As to `CN(C)C1CCc2[nH]c3c(-c4ccccc4)cccc3c2C1` (stereo not drawn), the outcome in the test with Mus musculus [1] was Active.

Turning to `CCN(CC)CCNC1CCc2[nH]c3ccccc3c2C1` (stereo not drawn), in the test with Mus musculus [1], the result was inactive.

As to `CNC1CCc2[nH]c3ccccc3c2C1` (stereo not drawn), the outcome with Mus musculus [3] was Active.

Regarding `COc1ccc(Cl)c2c3c([nH]c12)CCC(N(C)C)C3` (stereo not drawn), the result with Mus musculus [3] was Active.

Take `CNC1CCc2[nH]c3cc(C)ccc3c2C1` (stereo not drawn): the outcome in the test with Mus musculus [1] was Active.

Consider `NC1CCc2[nH]c3c(F)cc(F)cc3c2C1` (stereo not drawn), for which, in the test with Mus musculus [1], the outcome was inactive.

In the case of `c1ccc2c3c([nH]c2c1)CCC(N1CCCCC1)C3` (stereo not drawn), the outcome with Mus musculus [1] was inactive.

Regarding `Cc1cc2[nH]c3c(c2cc1C)CC(N(C)C)CC3` (stereo not drawn), in the test with Mus musculus [1], the result was Active.

For the compound `CN(C)C1CCc2c(c3ccccc3n2Cc2ccccc2)C1` (stereo not drawn), the outcome with Mus musculus [2] was inactive.

Regarding `CN(C)C1CCc2[nH]c3c(Cl)cccc3c2C1` (stereo not drawn), in the test on Mus musculus [1], the outcome was inactive.

One may read the ED50 as the dose that gives a 50% effect, or the effect in half of the subjects. For `CN(C)C1CCc2[nH]c3c(F)cc(F)cc3c2C1` (stereo not drawn) [FLUCINDOLE], the result in the test on Mus musculus [3] and in the test on Mus musculus [7] was inactive. Also, the ED50 in the test on Rattus norvegicus [6] was 1.4 mg/kg.

With `COc1cc(C(=O)OCCn2c3c(c4ccccc42)CC(N(C)C)CC3)cc(OC)c1OC` (stereo not drawn), in the test with Mus musculus [1], the result was inactive.

For the compound `CCCc1cccc2c3c([nH]c12)CCC(N(C)C)C3` (stereo not drawn), the outcome with Mus musculus [2] was Active.

With `CN(C)C1CCc2[nH]c3c(Cl)c(Cl)ccc3c2C1` (stereo not drawn), in the test on Mus musculus [1], the outcome was Active.

Turning to `CN(C)C1CCc2[nH]c3c(F)cccc3c2C1` (stereo not drawn), in the test on Mus musculus [1], the result was inactive.

On to `CN(C)C1CCc2[nH]c3ccc(C(=O)O)cc3c2C1` (stereo not drawn), for which the result in the test with Mus musculus [1] was inactive.

With `CN(C)C1CCc2[nH]c3c(Cl)cc(Cl)cc3c2C1` (stereo not drawn), the result with Mus musculus [1] was inactive.

In the case of `CN(C)C1CCc2c(c3ccccc3n2Cc2ccc(Cl)cc2)C1` (stereo not drawn), the outcome in the test with Mus musculus [2] was inactive.

As to `CCn1c2c(c3ccccc31)CC(N(C)C)CC2` (stereo not drawn), the result with Mus musculus [3] was Active.

Regarding `CC(=O)NC1CCc2[nH]c3ccccc3c2C1` (stereo not drawn), the result in the test on Mus musculus [2] was inactive.

As to `CN(C)C1CCc2[nH]c3ccc(O)cc3c2C1` (stereo not drawn), the result with Mus musculus [1] was Active.

For `COc1ccc2[nH]c3c(c2c1)CC(N(C)C)CC3` (stereo not drawn), the outcome with Mus musculus [2] was inactive.

As to `CN(C)CCCN1c2ccccc2Sc2ccc(Cl)cc21` [CHLORPROMAZINE], the result with Mus musculus [8] was inactive. For the same compound, the ED50 in the test on Rattus norvegicus [6] worked out at 8.6 mg/kg.

In the case of `COc1cc2[nH]c3c(c2cc1OC)CC(N(C)C)CC3` (stereo not drawn), the outcome in the test with Mus musculus [1] was inactive.

Turning to `CN(C)C1CCc2c(c3ccccc3n2CC(=O)O)C1` (stereo not drawn), the outcome in the test with Mus musculus [1] was inactive.

`Fc1cc(F)c2[nH]c3c(c2c1)CC(N1CCCCC1)CC3` (stereo not drawn): in the test on Mus musculus [1], the outcome was inactive.

For `Cc1cc(Cl)c2c3c([nH]c2c1)CCC(N(C)C)C3` (stereo not drawn), in the test on Mus musculus [2], the result was Active.

`CN(C)C1CCc2c(c3ccccc3n2CCC(=O)O)C1` (stereo not drawn): the result in the test with Mus musculus [1] was inactive.

In the case of `CN(C)C1CCc2[nH]c3ccc(F)cc3c2C1` (stereo not drawn), the outcome in the test on Mus musculus [1] was inactive.

With `CN(C)C1CCc2[nH]c3cc(O)ccc3c2C1` (stereo not drawn), the result in the test with Mus musculus [1] was inactive.

As to `Cc1cccc2c3c([nH]c12)CCC(N(C)C)C3` (stereo not drawn), the outcome in the test on Mus musculus [1] was inactive.

Consider `CN(C)CCCn1c2c(c3ccccc31)CC(N(C)C)CC2` (stereo not drawn), for which the outcome in the test on Mus musculus [2] was inactive.

As for `CN(C)CCn1c2c(c3ccccc31)CC(N(C)C)CC2` (stereo not drawn), the outcome with Mus musculus [2] was inactive.

On to `CN(C)C1CCc2[nH]c3c(OCc4ccccc4)cccc3c2C1` (stereo not drawn), for which, in the test with Mus musculus [1], the outcome was inactive.

As for `CN(C)C1CCc2[nH]c3ccccc3c2C1` (stereo not drawn) [CYCLINDOLE], the result in the test on Mus musculus [5] and in the test on Mus musculus [2] was Active. The ED50 in the test on Rattus norvegicus [6] is 10.3 mg/kg.

With `CN(C)C1CCc2[nH]c3c(O)cccc3c2C1` (stereo not drawn), the result with Mus musculus [1] was inactive.

`CNC1CCc2[nH]c3cccc(C)c3c2C1` (stereo not drawn): in the test on Mus musculus [2], the outcome was Active.

As for `c1ccc(N2CCN(C3CCc4[nH]c5ccccc5c4C3)CC2)cc1` (stereo not drawn), the result with Mus musculus [1] was inactive.

Regarding `COc1ccc2c3c([nH]c2c1)CCC(N(C)C)C3` (stereo not drawn), the outcome in the test on Mus musculus [3] was Active.

As to `CN(C(=O)c1ccccc1)C1CCc2[nH]c3c(F)cc(F)cc3c2C1` (stereo not drawn), the outcome in the test with Mus musculus [1] was inactive.

Turning to `Cc1ccc(F)c2[nH]c3c(c12)CC(N(C)C)CC3` (stereo not drawn), in the test on Mus musculus [2], the result was Active.
